Test results reported in ChEMBL document CHEMBL2150871, “Design, synthesis and biological evaluation of new peptide-based ureas and thioureas as potential antagonists of the thrombin receptor PAR1” (Eur J Med Chem, 2012).

Target: T1, Proteinase-activated receptor 1 (Homo sapiens) (UniProt P25116)
T1 sequence (whole entry): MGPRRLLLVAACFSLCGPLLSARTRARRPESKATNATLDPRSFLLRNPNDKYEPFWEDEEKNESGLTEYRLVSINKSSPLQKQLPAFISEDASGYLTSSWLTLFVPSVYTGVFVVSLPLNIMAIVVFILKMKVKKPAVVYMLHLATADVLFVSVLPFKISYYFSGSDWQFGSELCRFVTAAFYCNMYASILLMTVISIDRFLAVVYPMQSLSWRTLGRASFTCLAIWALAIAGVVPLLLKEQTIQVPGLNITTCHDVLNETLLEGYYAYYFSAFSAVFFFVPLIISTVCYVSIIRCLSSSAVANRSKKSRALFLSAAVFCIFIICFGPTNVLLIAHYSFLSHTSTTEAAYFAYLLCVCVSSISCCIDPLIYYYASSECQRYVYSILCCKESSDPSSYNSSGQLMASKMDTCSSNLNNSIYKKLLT
Experiment: Antagonist activity at PAR1 in human platelets assessed as inhibition of SFLLRN-induced aggregation at 10 uM after 5 mins relative to vehicle-treated control
Type: functional
Method in brief: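 Human donors who had taken no platelet-altering drugs for two weeks gave venous blood into 3.2% buffered citrate. Spun at 250×g for 7 min to give PRP, then 900×g for 10 min to give PPP, which served as optical reference and diluent. Diluted PRP was preincubated 5 min at 37 °C with compound or DMSO vehicle, then challenged with SFLLRN. Maximal optical aggregation at 5 min was compared with SFLLRN/vehicle to give % inhibition.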

Compound: NCC[C@H](NC(=O)[C@H](Cc1ccc(F)c(F)c1)NC(=O)Nc1ccc2c(CN3CCCC3)nn(Cc3c(Cl)cccc3Cl)c2c1)C(=O)NCc1ccccc1
- inhibition: 98%
